Experiments:
Type in all cases: cell-based
Tubulin (Homo sapiens) [1] = molecular target: T1, Tubulin (Homo sapiens) (UniProt P68371+Q9H4B7+P0DPH7+P68366+Q13509+Q71U36+P04350+Q3ZCM7+P07437+P68363+Q9BQE3+Q6PEY2+Q13885+Q9BVA1+Q9BUF5); test: Stabilization of microtubules in human QBI293 cells assessed as fold change in acetylated tubulin levels at 10 uM after 4 hrs by ELISA relative to cevipabulin
Tubulin (Homo sapiens) [2] = molecular target: T1, Tubulin (Homo sapiens); test: Stabilization of microtubules in human QBI293 cells assessed as fold change in acetylated tubulin levels at 1 uM after 4 hrs by ELISA relative to cevipabulin
Tubulin (Homo sapiens) [3] = molecular target: T1, Tubulin (Homo sapiens); test: Stabilization of microtubules in human QBI293 cells assessed as fold change in acetylated tubulin levels at 1 uM after 4 hrs by ELISA relative to DMSO
Outline: (§1)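 QBI293 cells were grown in DMEM with 10% FBS, 2 mM L-glutamine and penicillin/streptomycin, then plated at 6 × 10^5 cells/well and left overnight. Medium was replaced with fresh medium holding vehicle (DMSO) or compound, and cells were incubated 4 h. Whole-cell extract supernatants were protein-normalized by BCA assay. AcTub and α-tubulin were quantified by ELISA against standard curves. Values are fold-change over DMSO, analysed by one-way ANOVA.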

Tubulin (Homo sapiens) [4] = molecular target: T1, Tubulin (Homo sapiens); test: Stabilization of microtubules in human QBI293 cells assessed as fold change in acetylated tubulin levels at 10 uM after 4 hrs by ELISA relative to DMSO; outline: as §1
Tubulin (Homo sapiens) [5] = molecular target: T1, Tubulin (Homo sapiens); test: Stabilization of microtubules in human QBI293 cells assessed as fold change in alpha tubulin levels at 10 uM after 4 hrs by ELISA relative to DMSO; outline: as §1
Tubulin (Homo sapiens) [6] = molecular target: T1, Tubulin (Homo sapiens); test: Stabilization of microtubules in human QBI293 cells assessed as fold change in alpha tubulin levels at 1 uM after 4 hrs by ELISA relative to DMSO; outline: as §1
Tubulin (Homo sapiens) [7] = molecular target: T1, Tubulin (Homo sapiens); test: Stabilization of microtubules in human QBI293 cells assessed as increase in acetylated tubulin levels after 4 hrs by ELISA
Outline: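 QBI293 cells are grown in DMEM with 10% FBS, 2 mM L-glutamine and penicillin/streptomycin, plated at 6 × 10^5 cells/well and incubated overnight. […] Acetyl- and total α-tubulin in whole-cell extract supernatants are measured by ELISA against standard curves, with protein by BCA. Values are fold-change over DMSO; AcTub is also given relative to 100 nM cevipabulin positive control. Significance is by one-way ANOVA.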

SMILES | fold change (FC) (Tubulin (Homo sapiens) [1]) | fold change (FC) (Tubulin (Homo sapiens) [2]) | fold change (FC) (Tubulin (Homo sapiens) [3]) | fold change (FC) (Tubulin (Homo sapiens) [4]) | fold change (FC) (Tubulin (Homo sapiens) [5]) | fold change (FC) (Tubulin (Homo sapiens) [6]) | Activity (Tubulin (Homo sapiens) [7])
C[C@H](Nc1c(-c2c(F)cc([S+](C)[O-])cc2F)c(Cl)nc2ncnn12)C(F)(F)F (stereo partly specified) | 0.21 | 0.21 | 0.84 | 0.87 | 0.93 | 0.96 | –
CC(C)[C@@H](Nc1c(-c2c(F)cc(F)cc2F)c(Cl)nc2ncnn12)C(F)(F)F | – | – | – | – | – | – | Dose-dependent effect
C[C@H](Nc1c(-c2ccc(C#N)cc2F)c(Cl)nc2ncnn12)C(F)(F)F | 0.67 | 0.37 | 2.01 | 3.64 | 1 | 1 | –
C[C@H](Nc1c(-c2c(F)cc([S@@+]([O-])CCCN(C)C)cc2F)c(Cl)nc2ncnn12)C(F)(F)F | 0.32 | 0.34 | 1.49 | 1.39 | 0.98 | 1.22 | –
C[C@H](Nc1c(-c2c(F)cc([N+](=O)[O-])cc2F)c(Cl)nc2ncnn12)C(F)(F)F | 1.23 | 0.6 | 3.24 | 6.65 | 0.94 | 0.96 | Dose-dependent effect
C[C@H](Nc1c(-c2ccc(F)cc2)c(Cl)nc2ncnn12)C(F)(F)F | 0.16 | 0.07 | 1.05 | 2.41 | 1.13 | 1.04 | Dose-dependent effect
Fc1cc(F)c(-c2c(Cl)nc3ncnn3c2NC2CC2)c(F)c1 | 0.07 | 0.07 | 1.17 | 1.27 | 1.26 | 1.2 | –
C[C@H](Nc1c(-c2c(F)cccc2F)c(Cl)nc2ncnn12)C(F)(F)F | 0.39 | 0.16 | 2.2 | 5.28 | 1.02 | 1.06 | Dose-dependent effect
C[C@H](Nc1c(-c2ccc(F)cc2F)c(Cl)nc2ncnn12)C(F)(F)F | 0.27 | 0.13 | 1.54 | 3.19 | 0.86 | 0.99 | Dose-dependent effect
Fc1cc(F)c(-c2c(Cl)nc3ncnn3c2N2CCCC2)c(F)c1 | 0.16 | 0.07 | 1.14 | 2.74 | 1.18 | 1.12 | Dose-dependent effect
N#Cc1cc(F)c(-c2c(Cl)nc3ncnn3c2N2CCCCCCC2)c(F)c1 | 0.79 | 0.58 | 3.24 | 4.4 | 0.99 | 1.01 | –
Fc1cc(F)c(-c2c(Cl)nc3ncnn3c2NC2CCC2)c(F)c1 | 0.23 | 0.13 | 0.97 | 1.75 | 0.95 | 0.94 | Dose-dependent effect
C[C@H](Nc1c(-c2ccccc2F)c(Cl)nc2ncnn12)C(F)(F)F | 0.26 | 0.13 | 1.73 | 3.56 | 1.05 | 1.09 | Dose-dependent effect
CC(C)(C)CNc1c(-c2c(F)cc(F)cc2F)c(Cl)nc2ncnn12 | – | – | – | – | – | – | Dose-dependent effect
Fc1cc(F)c(-c2c(Cl)nc3ncnn3c2N2CCCCCCC2)c(F)c1 | 0.7 | 0.36 | 3.7 | 7.16 | 1.28 | 1.01 | Dose-dependent effect
Fc1cc(F)c(-c2c(Cl)nc3ncnn3c2NCc2ccccc2)c(F)c1 | 0.22 | 0.16 | 1.05 | 1.49 | 1.06 | 1 | Dose-dependent effect
CC(Oc1c(-c2c(F)cc(F)cc2F)c(Cl)nc2ncnn12)C(F)(F)F (stereo unspecified) | 0.21 | 0.19 | 0.91 | 1.01 | 1.04 | 1.03 | –

Source: ChEMBL document CHEMBL4732138, “Evaluation of the Structure-Activity Relationship of Microtubule-Targeting 1,2,4-Triazolo[1,5-a]pyrimidines Identifies New Candidates for Neurodegenerative Tauopathies” (J Med Chem, 2021)
